One compound from ChEMBL document CHEMBL1135628, “Potent and long-acting corticotropin releasing factor (CRF) receptor 2 selective peptide competitive antagonists” (J Med Chem, 2002) can be followed below.

The pIC50 is the IC50 on a negative log10 scale, so that one unit is a factor of ten.

The target in experiment [1] is Corticotropin-releasing factor receptor 2 (Mus musculus) (UniProt Q60748). Put plainly: Inhibition of recombinant mouse corticotropin releasing factor receptor 2 beta (CRF2beta) assayed using nonselective [125I]-labeled agonist [Tyr0,Glu1,Nle17]-sauvagine as radioligand.
Experiment [2] concerns the target T1, Corticotropin-releasing factor receptor 1 (Homo sapiens, UniProt P34998).
T1 sequence (P34998 whole entry): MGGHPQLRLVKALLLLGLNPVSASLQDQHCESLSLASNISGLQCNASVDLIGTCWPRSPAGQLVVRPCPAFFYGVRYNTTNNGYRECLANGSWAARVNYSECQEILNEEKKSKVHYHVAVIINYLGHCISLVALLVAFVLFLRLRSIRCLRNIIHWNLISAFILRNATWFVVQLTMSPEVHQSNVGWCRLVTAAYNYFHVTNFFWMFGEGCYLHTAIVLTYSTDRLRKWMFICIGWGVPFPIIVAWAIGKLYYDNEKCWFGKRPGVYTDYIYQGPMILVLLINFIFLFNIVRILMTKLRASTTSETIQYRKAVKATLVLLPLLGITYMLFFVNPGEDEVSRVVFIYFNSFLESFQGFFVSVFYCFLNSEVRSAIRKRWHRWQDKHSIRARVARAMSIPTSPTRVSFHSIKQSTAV
Put plainly: Inhibition of recombinant corticotropin releasing factor receptor 1 assayed using nonselective [125I]-labeled agonist [Tyr0,Glu1,Nle17]-sauvagine. The gist of the method: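 Crude plasma membranes from stable CHO lines expressing hCRF1 or mCRF2β, stored in 10% sucrose at -80 °C. Incubated 90 min at room temperature, then washed and filtered. IC50 taken from one representative assay, repeated at least twice.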

pIC50: −log10 of the molar value.

Sequence of Corticotropin-releasing factor receptor 2 (Mus musculus) (Q60748 whole entry, looked up): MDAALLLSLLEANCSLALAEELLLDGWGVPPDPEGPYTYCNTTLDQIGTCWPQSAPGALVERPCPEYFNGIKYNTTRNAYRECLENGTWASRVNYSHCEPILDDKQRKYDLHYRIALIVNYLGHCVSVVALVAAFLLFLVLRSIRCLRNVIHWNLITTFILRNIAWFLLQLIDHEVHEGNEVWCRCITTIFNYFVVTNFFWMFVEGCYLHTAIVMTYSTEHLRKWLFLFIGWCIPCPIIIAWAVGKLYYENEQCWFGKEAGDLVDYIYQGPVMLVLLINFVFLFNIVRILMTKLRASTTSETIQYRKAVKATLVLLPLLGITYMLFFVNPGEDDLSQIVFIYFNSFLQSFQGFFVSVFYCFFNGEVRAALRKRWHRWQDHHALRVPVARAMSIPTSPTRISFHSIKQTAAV

Take `CCCC[C@H](NC(=O)[C@H](CCCCN)NC(=O)[C@H](CCCN=C(N)N)NC(=O)[C@H](CC(C)C)NC(=O)[C@](C)(CC(C)C)NC(=O)[C@H](Cc1c[nH]cn1)NC(=O)[C@@H](Cc1ccccc1)NC(=O)[C@H](CO)NC(=O)[C@H](CC(C)C)NC(=O)[C@H](CC(=O)O)NC(C)=O)C(=O)N[C@H](C(=O)N[C@@H](CCC(=O)O)C(=O)N[C@H](C(=O)N[C@@H](CCC(=O)O)C(=O)N[C@@H](CCCCN)C(=O)N[C@@H](CCC(N)=O)C(=O)N[C@@H](CCC(=O)O)C(=O)N[C@@H](CCCCN)C(=O)N[C@@H](CCC(=O)O)C(=O)N[C@@H](CCCCN)C(=O)N[C@@H](CCC(N)=O)C(=O)N[C@@H](CCC(N)=O)C(=O)N[C@H]1CCC(=O)NCCCC[C@@H](C(=O)N[C@@H](CCCN=C(N)N)C(=O)N[C@@H](CC(C)C)C(=O)N[C@@H](CC(C)C)C(=O)N[C@@H](CC(C)C)C(=O)N[C@@H](CC(=O)O)C(=O)N[C@@](C)(CC(C)C)C(=O)N[C@H](C(N)=O)[C@@H](C)CC)NC(=O)[C@H](CC(N)=O)NC(=O)[C@H](C)NC1=O)[C@@H](C)CC)[C@@H](C)CC`: the pIC50 in experiment [1] was 7.09; in experiment [2] it was below 6.30.
